Reference: ChEMBL document CHEMBL1153414, “Discovering potent inhibitors against the beta-hydroxyacyl-acyl carrier protein dehydratase (FabZ) of Helicobacter pylori: structure-based design, synthesis, bioassay, and crystal structure determination” (J Med Chem, 2009)
In brackets after ≈: the same amount, converted by molar mass. Activity calls are given as the source filed them. No cut-off for these calls is given here.

Legend:
[1] = Inhibition of Helicobacter pylori FabZ
How it was run: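 Spectrophotometric HpFabZ assay following the drop in A260 as crotonoyl-CoA converts to β-hydroxybutyryl-CoA. Compounds in 1% DMSO preincubated with enzyme 1 h before starting the reaction. IC50 from logistic fit of dose-response inhibition data. Means of three determinations.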

Helicobacter pylori [2] = assay: Antimicrobial activity against Helicobacter pylori SS1 by standard agar dilution method; type: functional
How it was run: (§1)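 Inoculum: H. pylori swabbed into sterile saline to 2.0 McFarland turbidity. Plates incubated at 37 °C under microaerobic gas (85% N₂, 10% CO₂, 5% O₂), read after 3 days. Compound-free agar as control.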

Helicobacter pylori [3] = assay: Antimicrobial activity against Helicobacter pylori ATCC 43504 by standard agar dilution method; type: functional; how it was run: as §1
Helicobacter pylori [4] = assay: Inhibition of Helicobacter pylori FabZ at 50 uM
How it was run: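 HpFabZ activity read spectrophotometrically as the A260 decrease during crotonoyl-CoA conversion to β-hydroxybutyryl-CoA. Single inhibitor level of 50 µM, compound in 1% DMSO preincubated with enzyme for 1 h before assay start.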

Structure (SMILES)	IC50 [1] [µM]	MIC (Helicobacter pylori [2])	MIC (Helicobacter pylori [3])	inhibition (Helicobacter pylori [4])
COCCN1C(=O)/C(=C\c2ccc(-c3ccc(Cl)c(C(=O)OC)c3)o2)S/C1=N/c1cccc(OC)c1				12.6%
COCCN1C(=O)/C(=C\c2ccc(-c3ccc(Cl)c(C(=O)OC)c3)o2)S/C1=N/c1cccc(F)c1				inactive
O=C(N/N=C/c1ccc(O)cc1O)c1cccnc1				25.6%
COCCN1C(=O)/C(=C\c2ccc(-c3ccc(Cl)c(C(=O)OC)c3)o2)S/C1=N/c1ccccc1OC				inactive
COCCN1C(=O)/C(=C\c2ccc(-c3ccc(Cl)c(C(=O)OC)c3)o2)S/C1=N/c1cccc(Br)c1				12%
COCCN1C(=O)/C(=C\c2ccc(-c3ccc(Cl)cc3)o2)S/C1=N/c1ccccc1				inactive
COCCN1C(=O)/C(=C\c2ccc(-c3ccc(Cl)c(C(=O)OC)c3)o2)S/C1=N/c1cccc(C(F)(F)F)c1				19.9%
O=C(N/N=C/c1cc(Br)c(O)c(Br)c1O)c1cc2ccccc2cc1O	0.86	100 µg/mL (≈ 208 µM)	100 µg/mL (≈ 208 µM)	
COCCN1C(=O)/C(=C\c2ccc(-c3cc(C(=O)OC)ccc3Cl)o2)S/C1=N/c1ccccc1				inactive
COCCN1C(=O)/C(=C\c2ccc(-c3ccc(Cl)c(C(=O)OC)c3)o2)S/C1=N/c1ccc(Br)cc1				inactive
COCCN1C(=O)/C(=C\c2ccc(-c3ccc(Cl)c(C(=O)O)c3)o2)S/C1=N/c1ccccc1				63.9%
CCN(CC)CCN1C(=O)/C(=C\c2ccc(-c3ccc(Cl)c(C(=O)OC)c3)o2)S/C1=N/c1ccccc1				inactive
COCCN1C(=O)/C(=C\c2ccc(-c3ccc(Cl)c(C(=O)OC)c3)o2)S/C1=N/c1ccccc1				inactive
COCCN1C(=O)/C(=C\c2ccc(-c3ccc(Cl)c(C(=O)OC)c3)o2)S/C1=N/c1ccccc1F				10%
COc1c(Br)cc(/C=N/NC(=O)c2cccnc2)c(OC)c1Br				64.4%
O=C(N/N=C/c1ccc(O)cc1)c1cccnc1				15.1%
COCCN1C(=O)/C(=C\c2ccc(-c3ccc(Cl)c(C(=O)OC)c3)o2)S/C1=N/c1ccccc1C(F)(F)F				inactive
O=C(N/N=C/c1cc(Br)c(O)c(Br)c1O)c1ccc2c(c1)Cc1ccccc1-2	3.75	100 µg/mL (≈ 199 µM)	50 µg/mL (≈ 99.6 µM)	
COCCN1C(=O)/C(=C\c2ccc(-c3ccc(Cl)c(C(=O)OC)c3)o2)S/C1=N/c1ccc(C(F)(F)F)cc1				inactive
COCCN1C(=O)/C(=C\c2ccc(-c3ccc(Cl)c(C(=O)O)c3)o2)S/C1=N/c1ccc(OC)cc1				15.4%
O=C(N/N=C/c1cc(Br)c(O)c(Br)c1)c1cccnc1				62.1%
COCCN1C(=O)/C(=C\c2ccc(-c3ccc(Cl)c(C(=O)O)c3)o2)S/C1=N/c1ccc2ccccc2c1				32.2%
COCCN1C(=O)/C(=C\c2ccc(-c3ccc(Cl)c(C(=O)OC)c3)o2)S/C1=N/c1ccccc1Br				inactive
CC(=O)N/N=C/c1cc(Br)c(O)c(Br)c1O				15.2%
COCCN1C(=O)/C(=C\c2ccc(-c3ccc(Cl)c(C(=O)OC)c3)o2)S/C1=N/c1ccc(F)cc1				inactive
O=C(N/N=C/c1cc(Br)c(O)c(Br)c1O)c1cc(C(F)(F)F)cc(C(F)(F)F)c1	2.13	100 µg/mL (≈ 182 µM)	50 µg/mL (≈ 90.9 µM)	
COCCN1C(=O)/C(=C\c2ccc(-c3ccc(Cl)c(C(=O)OC)c3)o2)S/C1=N/c1ccc(OC)cc1				inactive
COC(=O)c1cc(-c2ccc(/C=C3/S/C(=N/c4ccccc4)N(CCN4CCCC4)C3=O)o2)ccc1Cl				inactive
COC(=O)c1cc(-c2ccc(/C=C3/S/C(=N/c4ccccc4)N(CCCN(C)C)C3=O)o2)ccc1Cl				inactive
O=C(N/N=C/c1cc(Br)c(O)c(Br)c1O)c1ccc2ccccc2c1O	1.97	100 µg/mL (≈ 208 µM)	100 µg/mL (≈ 208 µM)	87%

Further lines, results first:

IC50 [1] [µM]	MIC (Helicobacter pylori [2])	MIC (Helicobacter pylori [3])	inhibition (Helicobacter pylori [4])	Structure (SMILES)
12.8	inactive	inactive		O=C(N/N=C/c1cc(Br)c(O)c(Br)c1O)c1ccc(Oc2ccccc2)cc1
			72%	O=C(N/N=C/c1cc(Br)c(O)c(Br)c1O)c1cccs1
39.8			71.4%	O=C(N/N=C/c1cc(Br)c(O)c(Br)c1O)c1cccnc1
			81.4%	COc1ccc(C(=O)N/N=C/c2cc(Br)c(O)c(Br)c2O)cc1
42.7	> 100 µg/mL	> 100 µg/mL		O=C(N/N=C/c1cc(Br)c(O)c(Br)c1O)c1ccc(-c2ccc(O)cc2)cc1
	> 100 µg/mL	> 100 µg/mL	93.8%	O=C(N/N=C/c1cc(Br)c(O)c(Br)c1O)c1ccc(Cl)cc1
			23.3%	O=C(N/N=C/c1cc(Br)c(O)c(Br)c1O)c1cccc(F)c1
	50 µg/mL (≈ 106 µM)	100 µg/mL (≈ 213 µM)	74.4%	CC(C)(C)c1ccc(C(=O)N/N=C/c2cc(Br)c(O)c(Br)c2O)cc1
			50%	O=C(Cc1ccc(O)cc1)N/N=C/c1cc(Br)c(O)c(Br)c1O
3.55	50 µg/mL (≈ 92.1 µM)	100 µg/mL (≈ 184 µM)		O=C(N/N=C/c1cc(Br)c(O)c(Br)c1O)c1ccc2cc(Br)ccc2c1
			36.4%	O=C(N/N=C/c1cc(Br)c(O)c(Br)c1O)c1ccncc1
	100 µg/mL (≈ 203 µM)	100 µg/mL (≈ 203 µM)	94.2%	O=C(N/N=C/c1cc(Br)c(O)c(Br)c1O)c1ccc(Br)cc1
			39.4%	O=C(N/N=C/c1cc(Br)c(O)c(Br)c1O)c1ccco1
	50 µg/mL (≈ 108 µM)	100 µg/mL (≈ 215 µM)	92.6%	O=C(N/N=C/c1cc(Br)c(O)c(Br)c1O)c1ccc2ccccc2c1
6.43			85%	O=C(N/N=C/c1cc(Br)c(O)c(Br)c1O)c1ccc(F)cc1
8.77	100 µg/mL (≈ 208 µM)	100 µg/mL (≈ 208 µM)		O=C(N/N=C/c1cc(Br)c(O)c(Br)c1O)c1ccc2cc(O)ccc2c1
			38.8%	O=C(N/N=C/c1cc(Br)c(O)c(Br)c1O)c1ccccc1
	100 µg/mL (≈ 203 µM)	100 µg/mL (≈ 203 µM)	96%	O=C(N/N=C/c1cc(Br)c(O)c(Br)c1O)c1cccc(Br)c1
